Results from article PMC3710115 (Nature communications, 2013).

Key:
[1] = test system: cells stably expressing firefly luciferase mRNA lacking r(CUG)^exp; assay: Control luciferase reporter lacking r; type: cell-based; details: 20 µM compound
r(CUG)12-MBNL1 complex = assay: TR-FRET inhibition of r; type: binding; details: RNA and small molecule pre-incubated followed by addition of MBNL1
Summary of the method: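 5'-Biotinylated folded RNA (60 °C for 5 min, slow cooling) or MBNL1-His6 was pre-incubated with test compound for 30 min at room temperature; the order depended on the compound. The partner was then added for 15 min at room temperature, followed by streptavidin-XL665 and Tb-anti-His6, and TR-FRET was read. IC50 was obtained from a four-parameter logistic fit.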

[2] = test system: C2C12 cells stably expressing firefly luciferase mRNA with r(CUG)800 in the 3' UTR; assay: Luciferase reporter model of the DM1 translational defect; type: cell-based; details: 20 µM compound; +r(CUG)^exp; no change = 0%
Summary of the method: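 C2C12 cells stably express firefly luciferase mRNA with a (CTG)800 expansion in the 3' UTR. Cells were dosed with 20 µM test compound. Luciferase activity was measured in cell extracts and expressed as percentage increase over untreated cells, where 0 means no change.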

[3] = test system: DM1 cellular model systems; details: ref [27], [38]; cited from earlier work
[4] = test system: 5'CAG/3'GAC motif displayed by r(CAG)^exp; details: ref [40]; cited from earlier work

O=C(O)C1Nc2c(O)cccc2C2C=CCC12 (stereo not shown) [Compound 3, 6-hydroxy-3a,4,5,9b-tetrahydro-3H-cyclopenta[c]quinoline-4-carboxylic acid]
change in luciferase activity in control cells [1]: slight increase
IC50 (r(CUG)12-MBNL1 complex): 242 ± 1 µM
increase in luciferase activity relative to untreated cells [2]: ca. 125%

N=C(N)c1ccc(OCCCCCOc2ccc(C(=N)N)cc2)cc1 [pentamidine]
dosage required to improve pre-mRNA splicing defects in cellular models [3]: 25 µM

N=C(N)c1ccc(-c2cc3ccc(C(=N)N)cc3[nH]2)cc1 [DAPI, 4',6-diamidino-2-phenylindole]
selectivity over fully paired RNAs [4]: > 10 fold

Oc1nc(Nc2ccc(F)cc2)cc2ccccc12 [Compound 4, 3-((4-fluorophenyl)amino)isoquinolin-1-ol]
IC50 (r(CUG)12-MBNL1 complex): 12 ± 1 µM
increase in luciferase activity relative to untreated cells [2]: ca. 125%
